Experiments:
[1] = test system: Plasmodium falciparum; test: Antimalarial activity against chloroquine-sensitive Plasmodium falciparum 3D7 assessed as growth inhibition by [3H]hypoxanthine incorporation assay; format: functional, organism-based
In short: (§1)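 Asynchronous P. falciparum culture (65-75% rings, 0.5% parasitemia) at 2.5% final hematocrit, with triplicate 3-fold drug dilutions (10.0 to 0.0041 μg/mL) in RPMI 1640 with 0.5% Albumax II, glucose, L-glutamine and 5 μM hypoxanthine. DMSO was ≤0.01% final. After 24 h at 37 °C in 5% CO2, [3H]hypoxanthine (0.2 μCi/well) was added for a further 24 h. Plates were frozen and harvested, incorporation counted by scintillation, and IC50 obtained by curve fitting.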

[2] = test system: KB; test: Cytotoxicity against human KB cells after 72 hrs by alamar blue assay; format: cell-based
In short: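 KB cells seeded at 4 × 10^4 cells/mL in RPMI 1640 with 10% heat-inactivated fetal calf serum and grown 24 h at 37 °C in 5% CO2. Compound dilution series added in triplicate for 72 h, with podophyllotoxin as positive control. AlamarBlue added for 2-4 h; fluorescence read at ex 530/em 585 nm and IC50 obtained by curve fitting.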

[3] = Therapeutic index, ratio of IC50 for human KB cells to IC50 for Plasmodium falciparum 3D7; format: cell-based; details: KB cells (cytotoxicity) versus Plasmodium falciparum 3D7, read-out: TI
[4] = test system: Plasmodium falciparum; test: Antimalarial activity against chloroquine-sensitive Plasmodium falciparum 3D7 assessed as growth inhibition by [3H]hypoxanthine incorporation assay relative to artemisinin; format: functional
[5] = test system: Plasmodium falciparum; test: Antimalarial activity against chloroquine-resistant Plasmodium falciparum K1 (Thailand) assessed as growth inhibition by [3H]hypoxanthine incorporation assay; format: functional, organism-based; in short: as §1
[6] = test system: Plasmodium falciparum; test: Antimalarial activity against chloroquine-resistant Plasmodium falciparum K1 (Thailand) assessed as growth inhibition by [3H]hypoxanthine incorporation assay relative to artemisinin; format: functional
[7] = test system: Plasmodium berghei; test: Antimalarial activity against Plasmodium berghei ANKA infected Swiss CD1 mice (Mus musculus) assessed as reduction of parasitemia at 30 mg/kg, perorally administered after 3 hrs of infection for 3 days measured on day 4 relative to control; format: functional; details: route oral
In short: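 Male Swiss CD-1 mice (20 g) infected iv with 4 × 10^6 P. berghei ANKA-infected red cells on day 0, in groups of five. Compound was given orally in standard suspending vehicle (carboxymethylcellulose, benzyl alcohol, Tween 80, saline), 3 × 30 mg/kg, starting 3 h post-infection, once daily. Parasitemia was counted on Giemsa-stained smears on day 4 and expressed as % inhibition versus the untreated group mean.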

[8] = test system: Plasmodium berghei; test: Antimalarial activity against Plasmodium berghei ANKA infected NMRI mice (Mus musculus) assessed as reduction of parasitemia treated perorally for 3 days measured on day 4; format: functional; details: po
[9] = test system: Plasmodium berghei; test: Antimalarial activity against Plasmodium berghei ANKA infected NMRI mice (Mus musculus) assessed as mean survival time at 10 mg/kg, intraperitoneally 4 consecutive doses for 3 days measured on day 4 by FACS analysis; details: route intraperitoneal
[10] = test system: Plasmodium berghei; test: Antimalarial activity against Plasmodium berghei ANKA infected NMRI mice (Mus musculus) assessed as reduction of parasitemia at 10 mg/kg, intraperitoneally 4 consecutive doses for 3 days measured on day 4 by FACS analysis; details: ip

Row | SMILES | IC50 [1] [nM] | IC50 [2] [µM] | selectivity ratio [3] | Ratio IC50 [4] | IC50 [5] [nM] | Ratio IC50 [6] | inhibition in vivo at 30 mg/kg [7] [%] | ED50 [8] [mg/kg] | ED90 [8] [mg/kg] | MSD [9] [days] | inhibition in vivo at 10 mg/kg [10] [%]
1 | C[C@H]1[C@H](c2ccc(CN3CCCCC3)[nH]2)O[C@@H]2O[C@@]3(C)CC[C@H]4[C@H](C)CC[C@@H]1[C@@]24OO3 | 59.4 | 143 | 2410 | 0.22 | – | – | – | – | – | – | –
2 | CC(C)N1CCN(Cc2ccc([C@@H]3O[C@@H]4O[C@@]5(C)CC[C@H]6[C@H](C)CC[C@@H]([C@H]3C)[C@@]46OO5)n2C)CC1 | 5.1 | – | – | 2.51 | 8.3 | 0.99 | – | – | – | – | –
3 | C[C@H]1[C@H](c2ccc(CN3CCCC3)[nH]2)O[C@@H]2O[C@@]3(C)CC[C@H]4[C@H](C)CC[C@@H]1[C@@]24OO3 | 16.9 | 47 | 2780 | 0.76 | – | – | – | – | – | – | –
4 | C[C@H]1[C@H](c2ccc(CN3CCCCC3)n2C)O[C@@H]2O[C@@]3(C)CC[C@H]4[C@H](C)CC[C@@H]1[C@@]24OO3 | 6.1 | 39.2 | 6430 | 2.1 | – | – | – | – | – | – | –
5 | C[C@H]1[C@H](c2ccc(CN3CCOCC3)[nH]2)O[C@@H]2O[C@@]3(C)CC[C@H]4[C@H](C)CC[C@@H]1[C@@]24OO3 | 2.5 | 56.5 | 22600 | 2.84 | 3.2 | 2.56 | 100 | 2.11 | 4.3 | – | –
6 | C[C@H]1[C@H](c2ccc(CN3CCS(=O)(=O)CC3)n2C)O[C@@H]2O[C@@]3(C)CC[C@H]4[C@H](C)CC[C@@H]1[C@@]24OO3 | 2.2 | 68.3 | 31100 | 5.82 | 3.57 | 2.3 | – | – | – | – | –
7 | C[C@H]1[C@H](c2ccc(CN3CCN(C)CC3)[nH]2)O[C@@H]2O[C@@]3(C)CC[C@H]4[C@H](C)CC[C@@H]1[C@@]24OO3 | 6.5 | 85.2 | 13100 | 1.97 | 5 | 1.64 | 97.7 | – | – | 7 | 98
8 | C[C@H]1[C@H](c2ccc(CN3CCCC3)n2C)O[C@@H]2O[C@@]3(C)CC[C@H]4[C@H](C)CC[C@@H]1[C@@]24OO3 | 3.7 | 42.2 | 11400 | 3.46 | – | – | – | – | – | – | –
9 | C[C@H]1[C@H](c2ccc(CN3CCC(N4CCCC4)CC3)n2C)O[C@@H]2O[C@@]3(C)CC[C@H]4[C@H](C)CC[C@@H]1[C@@]24OO3 | 2.5 | – | – | 5.12 | 7.3 | 1.12 | – | – | – | – | –
10 | C[C@H]1[C@H](c2ccc[nH]2)O[C@@H]2O[C@@]3(C)CC[C@H]4[C@H](C)CC[C@@H]1[C@@]24OO3 | 7.4 | 62.5 | 8450 | 1.73 | – | – | – | – | – | – | –
11 | C[C@H]1[C@H](c2ccc(CN3CCSCC3)n2C)O[C@@H]2O[C@@]3(C)CC[C@H]4[C@H](C)CC[C@@H]1[C@@]24OO3 | 7.2 | 138 | 19100 | 1.78 | – | – | – | – | – | – | –
12 | C[C@H]1[C@H](c2ccc(CN3CCOCC3)n2C)O[C@@H]2O[C@@]3(C)CC[C@H]4[C@H](C)CC[C@@H]1[C@@]24OO3 | 3.5 | 86.2 | 24600 | 3.66 | 1.9 | 4.32 | 100 | 1.77 | 5.2 | – | –
13 | C[C@H]1[C@H](c2ccc(CN(C)C)n2C)O[C@@H]2O[C@@]3(C)CC[C@H]4[C@H](C)CC[C@@H]1[C@@]24OO3 | 31.6 | – | – | 0.4 | – | – | – | – | – | – | –
14 | CCN(CC)Cc1ccc([C@@H]2O[C@@H]3O[C@@]4(C)CC[C@H]5[C@H](C)CC[C@@H]([C@H]2C)[C@@]35OO4)[nH]1 | 75.8 | – | – | 0.17 | – | – | – | – | – | – | –
15 | C[C@H]1[C@H](c2cccn2C)O[C@@H]2O[C@@]3(C)CC[C@H]4[C@H](C)CC[C@@H]1[C@@]24OO3 | 5.2 | 60.3 | 11600 | 2.46 | – | – | – | 4.5 | 8.5 | – | –
16 | CC(C)N1CCN(Cc2ccc([C@@H]3O[C@@H]4O[C@@]5(C)CC[C@H]6[C@H](C)CC[C@@H]([C@H]3C)[C@@]46OO5)[nH]2)CC1 | 8.5 | 45.3 | 5330 | 1.51 | 3.5 | 2.34 | 90.5 | – | – | 6 | 90
17 | C[C@H]1[C@H](c2ccc(CN3CCN(C)CC3)n2C)O[C@@H]2O[C@@]3(C)CC[C@H]4[C@H](C)CC[C@@H]1[C@@]24OO3 | 6.5 | 96.5 | 14800 | 1.97 | 3.8 | 2.16 | 100 | 1.99 | 5.34 | 9 | 100
18 | C[C@H]1[C@H](c2ccc(CN(C)C)[nH]2)O[C@@H]2O[C@@]3(C)CC[C@H]4[C@H](C)CC[C@@H]1[C@@]24OO3 | 20.5 | 43.6 | 2130 | 0.62 | – | – | – | – | – | – | –
19 | CO[C@H]1O[C@@H]2O[C@@]3(C)CC[C@H]4[C@H](C)CC[C@@H]([C@H]1C)[C@@]24OO3 [ARTEMETHER] | 4.2 | – | – | – | – | 2.41 | 100 | – | 10.6 | – | –
20 | C[C@@H]1CC[C@H]2[C@@H](C)C(=O)O[C@@H]3O[C@@]4(C)CC[C@@H]1[C@]32OO4 [ARTEMISININ] | 12.8 | > 354 | > 27700 | – | 8.2 | – | – | – | – | – | –
21 | C[C@H]1[C@H](OC(=O)CCC(=O)O)O[C@@H]2O[C@@]3(C)CC[C@H]4[C@H](C)CC[C@@H]1[C@@]24OO3 [ARTESUNATE] | – | – | – | – | – | – | 100 | 3.23 | > 10 | 8 | 98
22 | CCN(CC)CCCC(C)Nc1ccnc2cc(Cl)ccc12 (stereo not drawn) [CHLOROQUINE PHOSPHATE] | – | 112 | – | – | – | – | – | – | – | – | –

— ChEMBL document CHEMBL1154742, “Modular synthesis and in vitro and in vivo antimalarial assessment of C-10 pyrrole mannich base derivatives of artemisinin” (J Med Chem, 2010)
